Source: ChEMBL document CHEMBL1221286, “Development of methotrexate proline prodrug to overcome resistance by MDA-MB-231 cells” (Bioorg Med Chem Lett, 2010)
pEC50: −log10 of the molar value.

What was measured:
Sus scrofa [1] = species: Sus scrofa; experiment: Activity of pig kidney prolidase measured per gram of protein
Outline: (§1)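 Pro-MTX (1 mM) hydrolysed by porcine kidney prolidase at 40 °C. Enzyme was first activated 30 min at 40 °C in 50 mM Tris–HCl (pH 8.0) with 200 mM MnCl2 and 30 mM glutathione. Samples were taken at 15 min, 30 min and 1 h and quenched with equal volume 10% TFA. Released proline was assayed colorimetrically (Chinard's reagent, 90 °C 10 min, A495). Inhibitor runs added Cbz-Pro equimolar to substrate.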

[2] = biological target: T1, Xaa-Pro dipeptidase (Homo sapiens) (UniProt P12955); experiment: Activity of prolidase in human Caco-2 cells measured per gram of protein; assay type: cell-based
T1 sequence (whole entry): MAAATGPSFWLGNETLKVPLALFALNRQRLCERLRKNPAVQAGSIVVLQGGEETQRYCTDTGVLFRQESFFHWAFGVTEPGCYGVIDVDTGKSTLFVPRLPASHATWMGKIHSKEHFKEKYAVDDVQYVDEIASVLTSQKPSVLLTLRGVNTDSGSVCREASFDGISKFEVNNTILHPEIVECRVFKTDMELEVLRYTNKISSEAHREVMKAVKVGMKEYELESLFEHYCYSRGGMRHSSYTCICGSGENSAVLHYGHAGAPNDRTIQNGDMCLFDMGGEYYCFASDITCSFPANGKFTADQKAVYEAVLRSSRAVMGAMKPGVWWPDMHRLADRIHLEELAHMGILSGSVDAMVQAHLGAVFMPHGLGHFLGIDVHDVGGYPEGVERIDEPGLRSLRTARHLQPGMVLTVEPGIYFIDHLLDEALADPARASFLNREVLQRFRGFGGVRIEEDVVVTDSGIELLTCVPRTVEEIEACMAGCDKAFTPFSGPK
Outline: (§2)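 Cells were grown to 90% confluence, trypsinized, PBS-washed, and lysed in 1% Triton X-100/PBS. Lysate was spun 18,000 rpm, 30 min, 4 °C. Supernatant was activated 2 h at 37 °C with Tris–HCl/200 mM MnCl2/30 mM glutathione. 1 mM Pro-MTX was then added at 37 °C, sampled at 15, 30 and 60 min, and TFA-quenched. Proline was read colorimetrically; specific activity is per µg protein. Cbz-Pro inhibitor was equimolar.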

[3] = biological target: T1, Xaa-Pro dipeptidase (Homo sapiens); experiment: Activity of prolidase in human HeLa cells measured per gram of protein; assay type: cell-based; outline: as §2
Sus scrofa [4] = species: Sus scrofa; experiment: Activity of pig kidney prolidase measured per gram of protein in presence of Cbz-pro; outline: as §1
[5] = biological target: T1, Xaa-Pro dipeptidase (Homo sapiens); experiment: Activity of prolidase in human Caco-2 cells measured per gram of protein in presence of Cbz-pro; assay type: cell-based; outline: as §2
[6] = biological target: T1, Xaa-Pro dipeptidase (Homo sapiens); experiment: Activity of prolidase in human HeLa cells measured per gram of protein in presence of Cbz-pro; assay type: cell-based; outline: as §2
Caco-2 = experiment: Cytotoxicity against human Caco-2 cells assessed as cell viability by XTT assay; assay type: functional, cell-based
Outline: (§3)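 Cells were seeded at 5 × 10^4 per well and grown 48 h at 37 °C, 5% CO2, before medium renewal. Drugs were added at a range of concentrations for 24 h. XTT was added for 4 h, then absorbance read at 490 nm against medium-only controls. Viability was plotted versus concentration to estimate EC50 (mean ± SD, n = 3).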

MCF7 = experiment: Cytotoxicity against human MCF7 cells assessed as cell viability by XTT assay; assay type: functional, cell-based; outline: as §3
MDA-MB-231 = experiment: Cytotoxicity against human MDA-MB-231 cells assessed as cell viability by XTT assay; assay type: functional, cell-based; outline: as §3
[7] = Chemical stability of the compound in phosphate buffer saline of pH 7.4; assay type: physicochemical

Activity (Sus scrofa [1]) [pmol/min] | Activity [2] [pmol/min] | Activity [3] [pmol/min] | Activity (Sus scrofa [4]) [pmol/min] | Activity [5] [pmol/min] | Activity [6] [pmol/min] | Stability [7] | Structure (SMILES) | pEC50 (Caco-2) | pEC50 (MCF7) | pEC50 (MDA-MB-231)
19 | 0.42 | 0.35 | 8.15 | 0.28 | 0.19 | Stable | CN(Cc1cnc2nc(N)nc(N)c2n1)c1ccc(C(=O)N[C@H](CCC(=O)O)C(=O)N2CCC[C@@H]2C(=O)O)cc1 | 5.25 | 5.28 | 4.96
 |  |  |  |  |  |  | CN(Cc1cnc2nc(N)nc(N)c2n1)c1ccc(C(=O)N[C@@H](CCC(=O)O)C(=O)O)cc1 [METHOTREXATE] | 5.96 | 6.05 | 4.10
